Laboratory results taken from ChEMBL document CHEMBL3769392, “Synthesis, antiproliferative activities, and computational evaluation of novel isocoumarin and 3,4-dihydroisocoumarin derivatives” (Eur J Med Chem, 2016).
Values after ≈ are worked out from the molar mass of the structure shown.

Test system: MCF7
Experiment: Antiproliferative activity against human MCF7 cells after 48 hrs by SRB assay
Assay type: functional
Details: MCF7, 48 h
How it was run: (§1)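 Cells kept in RPMI 1640 with 5% FBS and 1% penicillin/streptomycin at 37 °C, 5% CO2, and used at passages 5–12. Seeded at 3 to 5 x 10^4 cells/mL and exposed 48 h to 0.25, 2.5, 25 and 250 µg/mL in DMSO/RPMI (final DMSO ≤ 0.25%). Doxorubicin 0.025–25 µg/mL served as positive control. Fixed with 50% TCA at T0 and at endpoint, SRB protein read at 540 nm. Growth was T0-corrected and GI50 taken by non-linear regression.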

GI50 | Compound
28.2 µg/mL (≈ 77.4 µM) | COc1ccc2c(c1)C(=O)OC(CCCn1nnnc1-c1ccccc1)C2 (racemic)
0.66 µg/mL (≈ 3.7 µM) | O=C1OC(CO)Cc2ccccc21 (racemic)
80.8 µg/mL (≈ 342 µM) | COc1ccc2c(c1)C(=O)OC(CCCO)C2 (racemic)
< 0.025 µg/mL | COc1cccc2c1C(=O)c1c(O)c3c(c(O)c1C2=O)C[C@@](O)(C(=O)CO)C[C@@H]3O[C@H]1C[C@H](N)[C@H](O)[C@H](C)O1 [DOXORUBICIN]

Test system: HaCaT
Experiment: Selectivity index, ratio of GI50 for human HaCaT cells to GI50 for human NCI-ADR-RES cells
Assay type: functional
Details: not given

Compound | RatioGI50
COc1ccc2c(c1)C(=O)OC(CCCn1nnnc1-c1ccccc1)C2 (racemic) | >1.76
COc1ccc2c(c1)C(=O)OC(CCCO)C2 (racemic) | 1.4

Test system: not listed separately
Experiment: Antiproliferative activity against human PC3 cells after 48 hrs by SRB assay
Assay type: functional
Details: PC-3, 48 h
How it was run: as §1

Compound | GI50
COc1ccc2c(c1)C(=O)OC(CCCn1nnnc1-c1ccccc1)C2 (racemic) | 23.9 µg/mL (≈ 65.6 µM)
O=C1OC(CO)Cc2ccccc21 (racemic) | ≥ 250 µg/mL
COc1ccc2c(c1)C(=O)OC(CCCO)C2 (racemic) | 70.7 µg/mL (≈ 299 µM)
COc1cccc2c1C(=O)c1c(O)c3c(c(O)c1C2=O)C[C@@](O)(C(=O)CO)C[C@@H]3O[C@H]1C[C@H](N)[C@H](O)[C@H](C)O1 [DOXORUBICIN] | 0.085 µg/mL (≈ 0.156 µM)

Test system: HaCaT
Experiment: Selectivity index, ratio of GI50 for human HaCaT cells to GI50 for human U251 cells
Assay type: functional
Details: not given

Compound | RatioGI50
COc1ccc2c(c1)C(=O)OC(CCCn1nnnc1-c1ccccc1)C2 (racemic) | >2.29
COc1ccc2c(c1)C(=O)OC(CCCO)C2 (racemic) | 0.97

Test system: HaCaT
Experiment: Selectivity index, ratio of GI50 for human HaCaT cells to GI50 for human HT-29 cells
Assay type: functional
Details: not given

Compound | RatioGI50
COc1ccc2c(c1)C(=O)OC(CCCn1nnnc1-c1ccccc1)C2 (racemic) | >8.01
COc1ccc2c(c1)C(=O)OC(CCCO)C2 (racemic) | 0.99

Test system: NCI-H460
Experiment: Antiproliferative activity against human NCI-H460 cells after 48 hrs by SRB assay
Assay type: functional
Details: NCI-H460, 48 h
How it was run: as §1

GI50 | Compound
211 µg/mL (≈ 578 µM) | COc1ccc2c(c1)C(=O)OC(CCCn1nnnc1-c1ccccc1)C2 (racemic)
≥ 250 µg/mL | O=C1OC(CO)Cc2ccccc21 (racemic)
136 µg/mL (≈ 574 µM) | COc1ccc2c(c1)C(=O)OC(CCCO)C2 (racemic)
< 0.025 µg/mL | COc1cccc2c1C(=O)c1c(O)c3c(c(O)c1C2=O)C[C@@](O)(C(=O)CO)C[C@@H]3O[C@H]1C[C@H](N)[C@H](O)[C@H](C)O1 [DOXORUBICIN]

Test system: HT-29
Experiment: Antiproliferative activity against human HT-29 cells after 48 hrs by SRB assay
Assay type: functional
Details: HT-29, 48 h
How it was run: as §1

GI50 | Compound
31.2 µg/mL (≈ 85.6 µM) | COc1ccc2c(c1)C(=O)OC(CCCn1nnnc1-c1ccccc1)C2 (racemic)
≥ 250 µg/mL | O=C1OC(CO)Cc2ccccc21 (racemic)
132 µg/mL (≈ 559 µM) | COc1ccc2c(c1)C(=O)OC(CCCO)C2 (racemic)
0.13 µg/mL (≈ 0.239 µM) | COc1cccc2c1C(=O)c1c(O)c3c(c(O)c1C2=O)C[C@@](O)(C(=O)CO)C[C@@H]3O[C@H]1C[C@H](N)[C@H](O)[C@H](C)O1 [DOXORUBICIN]

Test system: U-251
Experiment: Antiproliferative activity against human U251 cells after 48 hrs by SRB assay
Assay type: functional
Details: U-251, 48 h
How it was run: as §1

GI50 | Compound
226 µg/mL (≈ 621 µM) | COc1ccc2c(c1)C(=O)OC(CCCn1nnnc1-c1ccccc1)C2 (racemic)
≥ 250 µg/mL | O=C1OC(CO)Cc2ccccc21 (racemic)
135 µg/mL (≈ 571 µM) | COc1ccc2c(c1)C(=O)OC(CCCO)C2 (racemic)
< 0.025 µg/mL | COc1cccc2c1C(=O)c1c(O)c3c(c(O)c1C2=O)C[C@@](O)(C(=O)CO)C[C@@H]3O[C@H]1C[C@H](N)[C@H](O)[C@H](C)O1 [DOXORUBICIN]

Test system: NCI-H460
Experiment: Selectivity index, ratio of GI50 for human HaCaT cells to GI50 for human NCI-H460 cells
Assay type: functional
Details: not given

Compound | RatioGI50
COc1ccc2c(c1)C(=O)OC(CCCn1nnnc1-c1ccccc1)C2 (racemic) | >1.19
COc1ccc2c(c1)C(=O)OC(CCCO)C2 (racemic) | 0.96

Test system: not listed separately
Experiment: Antiproliferative activity against human NCI-ADR-RES cells after 48 hrs by SRB assay
Assay type: functional
Details: not given
How it was run: as §1

Compound | GI50
COc1ccc2c(c1)C(=O)OC(CCCn1nnnc1-c1ccccc1)C2 (racemic) | 142 µg/mL (≈ 390 µM)
O=C1OC(CO)Cc2ccccc21 (racemic) | ≥ 250 µg/mL
COc1ccc2c(c1)C(=O)OC(CCCO)C2 (racemic) | 93.3 µg/mL (≈ 395 µM)
COc1cccc2c1C(=O)c1c(O)c3c(c(O)c1C2=O)C[C@@](O)(C(=O)CO)C[C@@H]3O[C@H]1C[C@H](N)[C@H](O)[C@H](C)O1 [DOXORUBICIN] | 0.14 µg/mL (≈ 0.258 µM)

Test system: HaCaT
Experiment: Selectivity index, ratio of GI50 for human HaCaT cells to GI50 for human 786-0 cells
Assay type: functional
Details: not given

Compound | RatioGI50
COc1ccc2c(c1)C(=O)OC(CCCO)C2 (racemic) | 1.28

Test system: HaCaT
Experiment: Selectivity index, ratio of GI50 for human HaCaT cells to GI50 for human PC3 cells
Assay type: functional
Details: not given

Compound | RatioGI50
COc1ccc2c(c1)C(=O)OC(CCCn1nnnc1-c1ccccc1)C2 (racemic) | > 10.5
COc1ccc2c(c1)C(=O)OC(CCCO)C2 (racemic) | 1.84

Test system: HaCaT
Experiment: Selectivity index, ratio of GI50 for human HaCaT cells to GI50 for human MCF7 cells
Assay type: functional
Details: not given

Compound | RatioGI50
COc1ccc2c(c1)C(=O)OC(CCCn1nnnc1-c1ccccc1)C2 (racemic) | >8.87
O=C1OC(CO)Cc2ccccc21 (racemic) | >378.79
COc1ccc2c(c1)C(=O)OC(CCCO)C2 (racemic) | 1.12

Test system: 786-0
Experiment: Antiproliferative activity against human 786-0 cells after 48 hrs by SRB assay
Assay type: functional
Details: 786-0, 48 h
How it was run: as §1

GI50 | Compound
≥ 250 µg/mL | COc1ccc2c(c1)C(=O)OC(CCCn1nnnc1-c1ccccc1)C2 (racemic)
≥ 250 µg/mL | O=C1OC(CO)Cc2ccccc21 (racemic)
102 µg/mL (≈ 430 µM) | COc1ccc2c(c1)C(=O)OC(CCCO)C2 (racemic)
0.025 µg/mL (≈ 0.046 µM) | COc1cccc2c1C(=O)c1c(O)c3c(c(O)c1C2=O)C[C@@](O)(C(=O)CO)C[C@@H]3O[C@H]1C[C@H](N)[C@H](O)[C@H](C)O1 [DOXORUBICIN]

Test system: not listed separately
Experiment: Cytotoxicity against human HaCaT cells after 48 hrs by SRB assay
Assay type: cell-based
Details: not given
How it was run: as §1

Compound | GI50 at 48 h
COc1ccc2c(c1)C(=O)OC(CCCn1nnnc1-c1ccccc1)C2 (racemic) | ≥ 250 µg/mL
O=C1OC(CO)Cc2ccccc21 (racemic) | ≥ 250 µg/mL
COc1ccc2c(c1)C(=O)OC(CCCO)C2 (racemic) | 130 µg/mL (≈ 551 µM)
COc1cccc2c1C(=O)c1c(O)c3c(c(O)c1C2=O)C[C@@](O)(C(=O)CO)C[C@@H]3O[C@H]1C[C@H](N)[C@H](O)[C@H](C)O1 [DOXORUBICIN] | < 0.025 µg/mL
